We go through 6 compounds from ChEMBL document CHEMBL3352487, “Synthesis, antibacterial activity, and biological evaluation of formyl hydroxyamino derivatives as novel potent peptide deformylase inhibitors against drug-resistant bacteria” (Eur J Med Chem, 2014).

Holding throughout (type): functional
The test system of one assay is Moraxella catarrhalis. Kind of assay: Antimicrobial activity against Moraxella catarrhalis after 24 hrs by broth microdilution method. Put shortly:
(§1)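 Broth microdilution following NCCLS M7-A4; ATCC strains and clinical isolates from a provincial hospital.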
On the technique in general: Broth dilution looks for growth in wells or tubes with falling amounts of substance.

Assay [1] concerns Staphylococcus aureus. Kind of assay: Antimicrobial activity against Staphylococcus aureus after 24 hrs by broth microdilution method. The essentials: as §1
Another assay has as its system Streptococcus pneumoniae. Put plainly: Antimicrobial activity against penicillin-resistant Streptococcus pneumoniae after 24 hrs by broth microdilution method. The essentials:
(§2)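 Broth microdilution following NCCLS M7-A4, using ATCC strains and clinical isolates from a provincial hospital.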

Assay [2] has as its system Staphylococcus aureus. Put plainly: Antimicrobial activity against methicillin-resistant Staphylococcus aureus after 24 hrs by broth microdilution method. The essentials: as §2
Another assay relates to Enterococcus faecalis. Kind of assay: Antimicrobial activity against Enterococcus faecalis after 24 hrs by broth microdilution method. Put shortly: as §1
Assay [3] has as its system Staphylococcus aureus. Kind of assay: Antimicrobial activity against methicillin-susceptible Staphylococcus aureus after 24 hrs by broth microdilution method. Put shortly:
as §1

Assay [4] concerns Staphylococcus epidermidis. Put plainly: Antimicrobial activity against methicillin-susceptible Staphylococcus epidermidis after 24 hrs by broth microdilution method. Put shortly: as §1
Assay [5] concerns Staphylococcus epidermidis. Kind of assay: Antimicrobial activity against methicillin-resistant Staphylococcus epidermidis after 24 hrs by broth microdilution method. The essentials:
as §2

≈ marks a conversion by molar mass, not a printed value.

As a reminder, the MIC is the lowest concentration that inhibits growth of the organism. Low values mean greater potency, high ones weaker potency. In the case of `O=CN(O)C[C@@H](CC1CCCC1)C(=O)N1C[C@@H](F)C[C@H]1C(=O)Nc1ccc(F)c[n+]1[O-]`, the MIC with Moraxella catarrhalis was determined as 0.25 µg/mL (≈ 0.568 µM); in the assay with Staphylococcus aureus [1], 2 µg/mL (≈ 4.54 µM); in the assay with Streptococcus pneumoniae, 0.03 µg/mL (≈ 0.0681 µM); with Staphylococcus aureus [2] it was 2 µg/mL (≈ 4.54 µM); against Enterococcus faecalis, 8 µg/mL (≈ 18.2 µM); against Staphylococcus aureus [3] it was 0.5 µg/mL (≈ 1.14 µM). Moreover, the MIC was 0.25 µg/mL (≈ 0.568 µM) in assay [4] and 4 µg/mL (≈ 9.08 µM) in assay [5].
In the case of `Cc1cnc(NC(=O)[C@@H]2C[C@H](C)CN2C(=O)[C@H](CC2CCCC2)CN(O)C=O)s1`, the MIC was 0.5 µg/mL (≈ 1.18 µM) in the assay on Moraxella catarrhalis; 1 µg/mL (≈ 2.37 µM) in the assay with Staphylococcus aureus [1]; 0.03 µg/mL (≈ 0.071 µM) in the assay with Streptococcus pneumoniae; 1 µg/mL (≈ 2.37 µM) in the assay with Staphylococcus aureus [2]; 4 µg/mL (≈ 9.47 µM) against Enterococcus faecalis; 0.5 µg/mL (≈ 1.18 µM) in the assay on Staphylococcus aureus [3]. Also, the MIC was 0.25 µg/mL (≈ 0.592 µM) in assay [4] and 2 µg/mL (≈ 4.73 µM) in assay [5].
With `C[C@H]1C[C@@H](C(=O)Nc2ccc(F)c[n+]2[O-])N(C(=O)[C@H](CC2CCCC2)CN(O)C=O)C1`, the minimal inhibitory concentration (MIC) in the assay with Moraxella catarrhalis was found to be 0.5 µg/mL (≈ 1.15 µM); with Staphylococcus aureus [1], 0.5 µg/mL (≈ 1.15 µM); with Streptococcus pneumoniae, 0.03 µg/mL (≈ 0.0687 µM); with Staphylococcus aureus [2] it was 0.5 µg/mL (≈ 1.15 µM); with Enterococcus faecalis, 2 µg/mL (≈ 4.58 µM); against Staphylococcus aureus [3], 0.5 µg/mL (≈ 1.15 µM). Moreover, the MIC in assay [4] and in assay [5] was 1 µg/mL (≈ 2.29 µM) in each case.
Take `Cc1cnc(NC(=O)[C@@H]2C[C@H]3CCCC[C@@H]3N2C(=O)[C@H](CC2CCCC2)CN(O)C=O)s1`: the MIC is 0.5 µg/mL (≈ 1.08 µM) in the assay on Moraxella catarrhalis; 4 µg/mL (≈ 8.65 µM) with Staphylococcus aureus [1]; 0.03 µg/mL (≈ 0.0648 µM) in the assay on Streptococcus pneumoniae; 4 µg/mL (≈ 8.65 µM) in the assay with Staphylococcus aureus [2]; greater than 16 µg/mL in the assay with Enterococcus faecalis; 4 µg/mL (≈ 8.65 µM) in the assay on Staphylococcus aureus [3]. For the same compound, the MIC in assay [4] was 0.5 µg/mL (≈ 1.08 µM); in assay [5] it was 8 µg/mL (≈ 17.3 µM).
In the case of `O=CN(O)C[C@@H](CC1CCCC1)C(=O)N1[C@H](C(=O)Nc2ccc(F)cn2)C[C@H]2CCCC[C@@H]21`, the MIC with Moraxella catarrhalis was 0.03 µg/mL (≈ 0.0651 µM); in the assay on Staphylococcus aureus [1], 4 µg/mL (≈ 8.69 µM); in the assay with Streptococcus pneumoniae, 0.03 µg/mL (≈ 0.0651 µM); in the assay on Staphylococcus aureus [2], 4 µg/mL (≈ 8.69 µM); with Enterococcus faecalis, greater than 16 µg/mL; against Staphylococcus aureus [3], 4 µg/mL (≈ 8.69 µM). Also, the MIC in assay [4] is 0.25 µg/mL (≈ 0.543 µM); in assay [5], 4 µg/mL (≈ 8.69 µM).
On to `Cc1ccc(NC(=O)[C@@H]2C[C@H]3CCCC[C@@H]3N2C(=O)[C@H](CC2CCCC2)CN(O)C=O)nc1`, for which the MIC in the assay on Moraxella catarrhalis was 0.5 µg/mL (≈ 1.1 µM); in the assay with Staphylococcus aureus [1] it was 4 µg/mL (≈ 8.76 µM); against Streptococcus pneumoniae, 0.03 µg/mL (≈ 0.0657 µM); against Staphylococcus aureus [2], 4 µg/mL (≈ 8.76 µM); in the assay with Enterococcus faecalis it was greater than 16 µg/mL; against Staphylococcus aureus [3], 4 µg/mL (≈ 8.76 µM). Moreover, the values for the MIC in assay [4] and in assay [5] were 0.5 µg/mL (≈ 1.1 µM) and 8 µg/mL (≈ 17.5 µM), respectively.
